Calls of active or inactive are those of the source. The calls are words filed in the database; no cut-off is given here.
Experiments:
MDA-MB-231 [1] = experiment: Antimigratory activity against human MDA-MB-231 cells at 50 uM after 24 hrs by wound healing assay; format: functional, cell-based
In short: (§1)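 Cells grown to >90% confluent monolayer in RPMI 1640 with 10% FBS, glutamine, penicillin/streptomycin at 37 °C, 5% CO2, then scratched with a sterile 200 µL pipette tip. Compounds added in DMSO, in triplicate; PMH 200 µM positive control, DMSO vehicle control. After 24 h serum-starved incubation, cells were fixed and Diff Quick stained. Migrated cells counted in ≥3 random 400× fields, reported as mean ± SEM.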

MDA-MB-231 [2] = experiment: Antiproliferative activity against human MDA-MB-231 cells at 5 to 50 uM after 24 hrs by MTT assay; format: functional, cell-based
In short: (§2)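 After 3-4 passages in RPMI 1640 with 10% FBS, cells were seeded at 8 × 10^3 per well and left to attach for 24 h. Medium was then replaced with serum-free RPMI containing compound at 50, 20, 10 or 5 µM. Viability was read by MTT conversion to formazan, and cell number was taken from a standard curve of plated cells, with cells kept in exponential growth.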

PC-3 [3] = experiment: Antiproliferative activity against human PC3 cells at 5 to 50 uM after 24 hrs by MTT assay; format: functional, cell-based; in short: as §2
MDA-MB-231 [4] = experiment: Antimigratory activity against human MDA-MB-231 cells after 24 hrs by wound healing assay; format: functional, cell-based; conditions: MDA-MB-231, 24 h; in short: as §1
MDA-MB-231 [5] = experiment: Antimigratory activity against human MDA-MB-231 cells at 5 to 30 uM after 24 hrs by wound healing assay; format: functional, cell-based; in short: as §1
[6] = system: MDA-MB-231 (Homo sapiens); experiment: Antimigratory activity against human MDA-MB-231 cells at 5 to 30 uM after 24 hrs by wound healing assay
MDA-MB-231 [7] = experiment: Antiproliferative activity against human MDA-MB-231 cells after 24 hrs by MTT assay; format: functional, cell-based; conditions: MDA-MB-231, 24 h; in short: as §2
PC-3 [8] = experiment: Antimigratory activity against human PC3 cells at 50 uM after 24 hrs by wound healing assay; format: functional, cell-based; in short: as §1
PC-3 [9] = experiment: Antimigratory activity against human PC3 cells after 24 hrs by wound healing assay; format: functional, cell-based; conditions: PC-3, 24 h; in short: as §1
PC-3 [10] = experiment: Antimigratory activity against human PC3 cells at 200 uM after 24 hrs by wound healing assay; format: functional, cell-based; in short: as §1
MDA-MB-231 [11] = experiment: Antimigratory activity against human MDA-MB-231 cells at 200 uM after 24 hrs by wound healing assay; format: functional, cell-based; in short: as §1

Compound | Activity (MDA-MB-231 [1]) | Activity (MDA-MB-231 [2]) | Activity (PC-3 [3]) | Activity (PC-3 [8]) | also measured
CC1=C2CC/C(C)=C/CC[C@]3(C)O[C@H]3CC/C(C)=C/[C@@H]2OC1 | Active | inactive | inactive | – | –
CCCCO[C@H]1CC/C(C)=C/[C@@H]2OC(=O)C(C)=C2CC/C(C)=C/CC[C@]1(C)O | – | – | inactive | – | IC50 (MDA-MB-231 [4]): 30 µM; Activity (MDA-MB-231 [5]): inactive; Activity [6]: inactive; IC50 (MDA-MB-231 [7]): 20 µM
C=C1CC/C=C(\C)CCC2=C(C)C(=O)O[C@H]2/C=C(\C)CC[C@@H]1OC(=O)NC1CCCCC1 | – | – | inactive | Active | IC50 (MDA-MB-231 [4]): 17.2 µM; Activity (MDA-MB-231 [5]): Active; Activity [6]: Active; IC50 (MDA-MB-231 [7]): 45 µM; IC50 (PC-3 [9]): 15.5 µM
CC1=C2CC/C(C)=C/CC[C@](C)(O)[C@@H](O)CC/C(C)=C/[C@@H]2OC1=O | Active | inactive | inactive | – | –
CC1=C2CC/C(C)=C/CC[C@]3(C)O[C@H]3CC/C(C)=C\[C@H]2OC1 | – | inactive | inactive | Active | –
CC1=C2CC/C(C)=C/CC[C@]3(C)O[C@H]3CC/C(C)=C/[C@@H]2OC1=O | – | inactive | inactive | – | –
C=C1CC/C=C(\C)CCC2=C(C)C(=O)O[C@H]2/C=C(\C)CC[C@@H]1OC(=O)NCCCCC | Active | inactive | inactive | – | –
C=C1CC/C=C(\C)CCC2=C(C)C(=O)O[C@H]2/C=C(\C)CC[C@@H]1OC(=O)Nc1ccccc1 | Active | inactive | inactive | Active | IC50 (PC-3 [9]): 16.3 µM
C=C1CC/C=C(\C)CCC2=C(C)C(=O)O[C@H]2/C=C(\C)CC[C@@H]1O | Active | inactive | inactive | – | –
CO[C@H]1CC/C(C)=C/[C@@H]2OC(=O)C(C)=C2CC/C(C)=C/CC[C@]1(C)O | – | inactive | inactive | – | –
CCCO[C@H]1CC/C(C)=C/[C@@H]2OC(=O)C(C)=C2CC/C(C)=C/CC[C@]1(C)O | Active | inactive | inactive | Active | –
C=C1CC/C=C(\C)CCC2=C(C)C(=O)O[C@H]2/C=C(\C)CC[C@@H]1OC(=O)NCCCCl | – | inactive | inactive | – | –
C=C1CC/C=C(\C)CCC2=C(C)C(=O)O[C@H]2/C=C(\C)CC[C@@H]1OC(=O)NCCCC | – | – | inactive | Active | IC50 (MDA-MB-231 [4]): 4.83 µM; Activity (MDA-MB-231 [5]): Active; Activity [6]: Active; IC50 (MDA-MB-231 [7]): 7 µM
C=C1CC/C=C(\C)CCC2=C(C)C(=O)O[C@H]2/C=C(\C)CCC1=O | – | inactive | inactive | – | –
O=C1NC(=O)/C(=C/c2ccc(O)cc2)N1 | – | – | – | – | Activity (PC-3 [10]): Active; Activity (MDA-MB-231 [11]): Active
C=CCNC(=O)N(CC=C)C(=O)N(CC=C)C(=O)O[C@H]1CC/C(C)=C/[C@@H]2OC(=O)C(C)=C2CC/C(C)=C/CCC1=C | Active | inactive | inactive | Active | IC50 (PC-3 [9]): 24.3 µM
